# Test results taken from ChEMBL document CHEMBL1629442, “Structure based optimization of chromen-based TNF-α converting enzyme (TACE) inhibitors on S1' pocket and their quantitative structure-activity relationship (QSAR) study” (Bioorg Med Chem, 2010).
# Legend:
# [1] = molecular target: T1, Disintegrin and metalloproteinase domain-containing protein 17 (Homo sapiens, UniProt P78536); test: Inhibition of human TACE by fluorescent spectroscopy
# [2] = molecular target: T1, Disintegrin and metalloproteinase domain-containing protein 17; test: Inhibition of human TNF-alpha by fluorescent spectroscopy; type: functional
# Mus musculus [3] = species: Mus musculus; test: Inhibition of NO production in mouse Raw 264.7 cells assessed as No2- accumulation in the medium after 24 hrs; type: functional, cell-based
# Method in brief: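 RAW264.7 cells cultured with inhibitors for 24 h. Supernatant mixed 1:1 with Griess reagent (1% sulfanilamide, 0.1% naphthylethylenediamine dihydrochloride, 2% phosphoric acid), 10 min at room temperature. Absorbance read at 540 nm against a NaNO2 standard curve.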
# [4] = Half life in Sprague-Dawley rat at 5 mg/kg, iv; type: ADME, organism-based; design: dose 5 mg/kg, route intravenous; conditions: in vivo
# Method in brief: (§1)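 Male SD rats (10 weeks old, 285–305 g), cannulated in the right jugular vein, dosed iv or po with compound in saline, N = 3 per route. Blood drawn through the cannula at set times over 24 h and spun for plasma. Acetonitrile protein precipitation with carbamazepine internal standard, LC/MS/MS in positive MRM mode, non-compartmental analysis.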
# [5] = Half life in Sprague-Dawley rat at 30 mg/kg, po; type: ADME, organism-based; design: dose 30 mg/kg, route oral; conditions: in vivo; method in brief: as §1
# [6] = Mean residence time (infinity) in Sprague-Dawley rat at 5 mg/kg, iv; type: ADME, organism-based; design: dose 5 mg/kg, route intravenous; conditions: in vivo; method in brief: as §1
# [7] = Mean residence time (infinity) in Sprague-Dawley rat at 30 mg/kg, po; type: ADME, organism-based; design: dose 30 mg/kg, route oral; conditions: in vivo; method in brief: as §1
# [8] = Oral bioavailability in Sprague-Dawley rat at 30 mg/kg, po; type: ADME, organism-based; conditions: in vivo; method in brief: as §1
# Rattus norvegicus [9] = test: Antiinflammatory activity in Sprague-Dawley rat assessed as inhibition of carrageenan-induced paw edema at 30 mg/kg, ip administered 30 mins before carrageenan challenge measured at 6 hrs; type: functional; design: scale not given: the % may be the effect or the level left; conditions: route intraperitoneal
# Method in brief: (§2)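 SD rats (150 g, 5 weeks, SPF), five per group: vehicle, indomethacin 10 mg/kg (DMSO/Tween 80/H2O 1:4:95) as positive control, or compound at 30 or 100 mg/kg (ethanol/PEG 400-based vehicle), given ip. Ankle thickness measured by caliper; swelling expressed as % increase over pre-treatment thickness. Inhibition taken relative to vehicle at 6 h and later time point.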
# Rattus norvegicus [10] = test: Antiinflammatory activity in Sprague-Dawley rat assessed as inhibition of carrageenan-induced paw edema at 100 mg/kg, ip administered 30 mins before carrageenan challenge measured at 6 hrs; type: functional; design: scale not given: the % may be the effect or the level left; conditions: route intraperitoneal; method in brief: as §2
# Rattus norvegicus [11] = test: Antiinflammatory activity in Sprague-Dawley rat assessed as inhibition of carrageenan-induced paw edema at 30 mg/kg, ip administered 30 mins before carrageenan challenge measured at 12 hrs; type: functional; design: scale not given: the % may be the effect or the level left; conditions: route intraperitoneal; method in brief: as §2
# Rattus norvegicus [12] = test: Antiinflammatory activity in Sprague-Dawley rat assessed as inhibition of carrageenan-induced paw edema at 100 mg/kg, ip administered 30 mins before carrageenan challenge measured at 12 hrs; type: functional; design: scale not given: the % may be the effect or the level left; conditions: route intraperitoneal; method in brief: as §2
# Interstitial collagenase = molecular target: T2, Interstitial collagenase (Homo sapiens, UniProt P03956); test: Inhibition of human MMP1 in cell-free system by fluorescent spectroscopy
# T2 sequence (P03956 whole entry): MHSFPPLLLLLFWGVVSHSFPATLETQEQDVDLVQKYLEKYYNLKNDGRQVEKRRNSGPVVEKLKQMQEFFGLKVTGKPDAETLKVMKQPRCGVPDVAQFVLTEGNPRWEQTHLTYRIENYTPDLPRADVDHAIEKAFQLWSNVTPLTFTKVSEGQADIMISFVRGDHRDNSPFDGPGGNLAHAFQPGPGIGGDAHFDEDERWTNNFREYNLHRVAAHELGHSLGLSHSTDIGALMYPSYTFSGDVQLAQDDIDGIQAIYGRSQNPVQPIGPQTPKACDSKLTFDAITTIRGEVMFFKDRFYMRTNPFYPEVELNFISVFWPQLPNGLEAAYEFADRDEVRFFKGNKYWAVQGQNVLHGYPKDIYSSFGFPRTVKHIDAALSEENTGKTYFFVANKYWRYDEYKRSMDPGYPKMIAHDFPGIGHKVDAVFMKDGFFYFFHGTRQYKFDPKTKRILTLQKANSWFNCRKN
# Stromelysin-1 = Stromelysin-1 (Homo sapiens, UniProt P08254); test: Inhibition of human MMP3 in cell-free system by fluorescent spectroscopy
# Chain of Stromelysin-1 (P08254 whole entry, the tested form may be a part): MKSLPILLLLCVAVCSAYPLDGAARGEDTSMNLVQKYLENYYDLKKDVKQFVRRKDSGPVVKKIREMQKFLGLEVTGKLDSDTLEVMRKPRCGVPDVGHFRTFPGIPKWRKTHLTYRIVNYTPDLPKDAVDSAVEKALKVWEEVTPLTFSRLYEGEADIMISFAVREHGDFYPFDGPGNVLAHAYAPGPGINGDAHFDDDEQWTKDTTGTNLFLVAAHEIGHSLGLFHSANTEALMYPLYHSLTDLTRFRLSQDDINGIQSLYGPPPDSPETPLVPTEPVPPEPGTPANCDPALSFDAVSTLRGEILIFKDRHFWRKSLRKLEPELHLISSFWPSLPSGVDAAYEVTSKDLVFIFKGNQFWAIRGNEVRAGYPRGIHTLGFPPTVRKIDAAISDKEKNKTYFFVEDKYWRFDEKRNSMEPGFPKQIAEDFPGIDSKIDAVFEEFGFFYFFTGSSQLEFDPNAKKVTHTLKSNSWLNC
# Method in brief: (§3)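 Recombinant human MMP-3 or MMP-9 catalytic domain with fluorogenic quenched peptide Mca-Pro-Leu-Gly-Leu-Dpa-Ala-Arg-NH2. Cleavage followed as fluorescence increase (excitation 324, emission 420). Rate of emission change taken as enzyme activity; IC50 values are means of three experiments.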
# [13] = molecular target: Matrix metalloproteinase-9 (Homo sapiens, UniProt P14780); test: Inhibition of human MMP9 in cell-free system by fluorescent spectroscopy; method in brief: as §3
# Chain of Matrix metalloproteinase-9 (P14780 whole entry): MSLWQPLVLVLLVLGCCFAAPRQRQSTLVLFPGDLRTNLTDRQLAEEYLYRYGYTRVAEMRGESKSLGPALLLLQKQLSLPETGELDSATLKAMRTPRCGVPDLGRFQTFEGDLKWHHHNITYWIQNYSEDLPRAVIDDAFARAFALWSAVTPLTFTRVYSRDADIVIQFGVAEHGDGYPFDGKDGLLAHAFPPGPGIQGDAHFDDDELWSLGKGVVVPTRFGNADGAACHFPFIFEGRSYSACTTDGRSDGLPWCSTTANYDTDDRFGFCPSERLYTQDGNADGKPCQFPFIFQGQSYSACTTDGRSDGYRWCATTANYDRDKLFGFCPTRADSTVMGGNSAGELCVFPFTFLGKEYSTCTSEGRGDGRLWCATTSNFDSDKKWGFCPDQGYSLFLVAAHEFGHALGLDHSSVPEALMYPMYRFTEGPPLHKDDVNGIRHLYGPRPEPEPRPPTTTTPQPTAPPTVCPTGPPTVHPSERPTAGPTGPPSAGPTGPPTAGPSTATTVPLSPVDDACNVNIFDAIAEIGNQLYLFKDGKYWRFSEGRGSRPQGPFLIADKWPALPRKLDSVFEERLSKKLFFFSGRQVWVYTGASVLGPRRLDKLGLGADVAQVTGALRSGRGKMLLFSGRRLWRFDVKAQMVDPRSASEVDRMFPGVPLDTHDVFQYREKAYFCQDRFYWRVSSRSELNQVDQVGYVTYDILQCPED
# Mus musculus [14] = test: Inhibition of LPS-alpha induced TNF-alpha production in BALB/c mouse assessed as decreased plasma TNF level at 30 mg/kg, po administered post LPS challenge measured after 60 mins by ELISA; type: functional; conditions: 1 h
# Method in brief: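 BALB/c mice (7–9 weeks), four per group, fasted 24 h. LPS given ip; compound given orally at 30 mg/kg ([…]). Serum collected from the heart and TNF-α measured by ELISA; percent inhibition reported.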
# [15] = Half life in human liver microsomes at 40 uM by LC/MS/MS; type: ADME, Microsome
# Method in brief: (§4)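 Compound at 40 µM with human liver microsomes (1 mg/mL), preincubated 5 min at 37 °C, then started with NADPH (1 mM final). Aliquots taken at 0, 15, 45 and 80 min and quenched with ice-cold acetonitrile containing carbamazepine internal standard. Centrifuged, then LC/MS/MS for parent; half-life and microsomal clearance derived.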
# [16] = Metabolic stability in human liver microsomes at 40 uM by LC/MS/MS; type: ADME, Microsome; method in brief: as §4
# [17] = Tmax in Sprague-Dawley rat at 30 mg/kg, po; type: ADME, organism-based; design: dose 30 mg/kg, route oral; conditions: in vivo; method in brief: as §1
# [18] = Cmax in Sprague-Dawley rat at 30 mg/kg, po; type: ADME, organism-based; design: dose 30 mg/kg, route oral; conditions: in vivo; method in brief: as §1
# [19] = AUC (0 to infinity) in Sprague-Dawley rat at 5 mg/kg, iv; type: ADME, organism-based; design: time infinity, dose 5 mg/kg, route intravenous; conditions: plasma; method in brief: as §1
# [20] = AUC (0 to infinity) in Sprague-Dawley rat at 30 mg/kg, po; type: ADME, organism-based; design: time infinity, dose 30 mg/kg, route oral; conditions: plasma; method in brief: as §1
# [21] = Clearance in Sprague-Dawley rat at 5 mg/kg, iv; type: ADME, organism-based; design: dose 5 mg/kg, route intravenous; conditions: in vivo; method in brief: as §1
# [22] = Volume of distribution at steady state in Sprague-Dawley rat at 5 mg/kg, iv; type: ADME, organism-based; design: dose 5 mg/kg, route intravenous; conditions: in vivo, read-out: Vdss; method in brief: as §1
# T1 sequence (P78536 whole entry, the tested form may be a part): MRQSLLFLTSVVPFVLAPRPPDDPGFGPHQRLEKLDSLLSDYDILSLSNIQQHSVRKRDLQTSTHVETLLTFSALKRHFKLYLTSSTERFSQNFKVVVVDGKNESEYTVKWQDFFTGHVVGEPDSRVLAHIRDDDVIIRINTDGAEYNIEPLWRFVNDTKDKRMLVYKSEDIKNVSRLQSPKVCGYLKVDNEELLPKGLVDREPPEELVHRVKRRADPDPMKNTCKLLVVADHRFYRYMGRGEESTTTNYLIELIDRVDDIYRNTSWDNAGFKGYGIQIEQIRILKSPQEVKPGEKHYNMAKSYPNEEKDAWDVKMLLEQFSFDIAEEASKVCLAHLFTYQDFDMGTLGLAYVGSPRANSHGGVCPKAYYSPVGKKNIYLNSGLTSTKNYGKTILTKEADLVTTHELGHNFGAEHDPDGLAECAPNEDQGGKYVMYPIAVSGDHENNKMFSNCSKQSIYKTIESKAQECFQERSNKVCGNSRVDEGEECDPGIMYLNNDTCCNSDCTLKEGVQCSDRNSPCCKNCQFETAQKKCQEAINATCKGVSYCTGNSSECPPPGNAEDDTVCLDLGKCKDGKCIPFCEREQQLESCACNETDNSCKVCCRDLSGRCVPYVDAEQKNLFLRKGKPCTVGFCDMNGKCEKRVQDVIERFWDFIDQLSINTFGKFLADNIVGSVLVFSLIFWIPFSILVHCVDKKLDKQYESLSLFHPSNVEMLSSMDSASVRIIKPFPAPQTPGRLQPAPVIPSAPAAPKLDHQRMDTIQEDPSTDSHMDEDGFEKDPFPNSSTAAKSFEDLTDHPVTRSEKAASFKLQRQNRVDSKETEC
structure (smiles),measurement,setting,value
CCN(CC)CCOc1ccc(CCC(Cc2cc3cc(C)ccc3oc2=O)C(=O)NO)cc1 (stereo not given),IC50,[1],0.53 nM
same,IC50,[2],140 nM
same,IC50,Mus musculus [3],Not Active
Cc1ccc2oc(=O)c(CC(Cc3ccc(OCCN4CCCCC4)cc3)C(=O)NO)cc2c1 (stereo not given),IC50,[1],10.9 nM
same,IC50,[2],1500 nM
same,IC50,Mus musculus [3],Not Active
Cc1ccc2oc(=O)c(CC(CCCc3ccc(OCCN4CCCCC4)cc3)C(=O)NO)cc2c1 (stereo not given),IC50,[1],1.07 nM
same,IC50,[2],320 nM
same,IC50,Mus musculus [3],Not Active
Cc1ccc2oc(=O)c(CC(Cc3cccc(OCCN4CCCCC4)c3)C(=O)NO)cc2c1 (stereo not given),IC50,[1],1.07 nM
same,IC50,[2],260 nM
same,IC50,Mus musculus [3],Not Active
Cc1ccc2oc(=O)c(CC(CCc3ccc(OCCN4CCCCC4)cc3)C(=O)NO)cc2c1 (stereo not given),IC50,[1],1.04 nM
same,IC50,[2],200 nM
same,IC50,Mus musculus [3],Not Active
Cc1ccc2oc(=O)c(CC(CCc3cccc(OCCN4CCCCC4)c3)C(=O)NO)cc2c1 (stereo not given),IC50,[1],0.9 nM
same,IC50,[2],240 nM
same,IC50,Mus musculus [3],Not Active
CCN(CC)CCOc1ccc(CCC(Cc2cc3ccc(F)cc3oc2=O)C(=O)NO)cc1 (stereo not given),IC50,[1],0.46 nM
same,IC50,[2],70 nM
same,IC50,Mus musculus [3],Not Active
Cc1ccc2oc(=O)c(CC(Cc3ccccc3)C(=O)NO)cc2c1 (stereo not given),IC50,[1],0.5 nM
same,IC50,[2],520 nM
same,IC50,Mus musculus [3],Not Active
Cc1ccc2oc(=O)c(CC(CCCc3cccc(OCCN4CCCCC4)c3)C(=O)NO)cc2c1 (stereo not given),IC50,[1],0.27 nM
same,IC50,[2],230 nM
same,IC50,Mus musculus [3],Not Active
CCN(CC)CCOc1ccc(CCC(Cc2cc3ccc(C)cc3oc2=O)C(=O)NO)cc1 (stereo not given),half-life,[4],2.8 h
same,half-life,[5],3.19 h
same,MRT inf,[6],1.14 h
same,MRT inf,[7],2.9 h
same,bioavailability,[8],41.6%
same,Activity,Rattus norvegicus [9],8%
same,Activity,Rattus norvegicus [10],20%
same,Activity,Rattus norvegicus [11],14%
same,Activity,Rattus norvegicus [12],35%
same,IC50,[1],0.28 nM
same,IC50,[2],60 nM
same,IC50,Mus musculus [3],Not Active
same,IC50,Interstitial collagenase,557 nM
same,IC50,Stromelysin-1,8.7 nM
same,IC50,[13],23 nM
same,inhibition in vivo at 30 mg/kg,Mus musculus [14],74%
same,half-life at 40 µM,[15],1.22 h
same,microsomal CLint at 40 µM,[16],9.5 µL/min/mg
same,Tmax,[17],2 h
same,Cmax,[18],1140 ng/mL
same,AUC(0-inf),[19],1880 ng·h/mL
same,AUC(0-inf),[20],4690 ng·h/mL
same,clearance,[21],44.3 mL/min/kg
same,Vd,[22],3.04 L/kg
Cc1ccc2oc(=O)c(CC(CCCCc3ccccc3)C(=O)NO)cc2c1 (stereo not given),IC50,[1],32.8 nM
same,IC50,[2],> 3000 nM
same,IC50,Mus musculus [3],Not Active
Cc1ccc2oc(=O)c(CC(CCc3ccc(O)cc3)C(=O)NO)cc2c1 (stereo not given),IC50,[1],0.3 nM
same,IC50,[2],920 nM
same,IC50,Mus musculus [3],Not Active
Cc1ccc2oc(=O)c(CC(CCc3ccc(OCCN(C)C)cc3)C(=O)NO)cc2c1 (stereo not given),IC50,[1],0.66 nM
same,IC50,[2],110 nM
same,IC50,Mus musculus [3],Not Active
